The nature of assay [1]: Cytotoxicity against human MCF7 cells assessed as reduction in cell viability after 48 hrs by MTT assay. Type of assay: functional, cell-based. The conditions noted are these: MCF7, 48 h. Summed up: (§1)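 Cells grown in DMEM or MEM with 10% FBS at 37 °C, 5% CO2. Seeded at 1×10^4 cells/well, incubated 48 h, then exposed to compound for 48 h with vehicle control. MTT (5 mg/mL stock) added for 4 h; formazan dissolved in DMSO, absorbance read at 570 nm. Preliminary screen at 50 µM. Compounds giving >50% inhibition were tested for dose-response curves; IC50 derived by linear regression of % inhibition versus concentration. Mean of three independent experiments in triplicate.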

Assay [2] is described as follows: Cytotoxicity against human MCF7 cells assessed as growth inhibition at 50 uM after 48 hrs by MTT assay relative to control. It counts as functional. Conditions: MCF7, 48 h, read-out: GI. In short, it runs like this:
as §1

Assay [3] can be described thus: Cytotoxicity against human A549 cells assessed as growth inhibition at 50 uM after 48 hrs by MTT assay relative to control. Conditions: A549, 48 h, read-out: GI. It counts as functional. In short, it runs like this: as §1
A short description of assay [4]: Cytotoxicity against human BT549 cells assessed as growth inhibition at 50 uM after 48 hrs by MTT assay relative to control. Conditions: BT-549, 48 h, read-out: GI. It counts as functional. In short, it runs like this: as §1
A short description of assay [5]: Cytotoxicity against human A549 cells assessed as reduction in cell viability after 48 hrs by MTT assay. It counts as functional, cell-based. Conditions: A549, 48 h. In short, it runs like this:
as §1

Assay [6] can be described thus: Cytotoxicity against human PC3 cells assessed as reduction in cell viability after 48 hrs by MTT assay. Type of assay: functional, cell-based. Conditions: PC-3, 48 h. In short, it runs like this: as §1
Assay [7] in a line: Cytotoxicity against human DU145 cells assessed as growth inhibition at 50 uM after 48 hrs by MTT assay relative to control. It counts as functional. Conditions: DU-145, 48 h, read-out: GI. In short, it runs like this:
as §1

Assay [8] can be described thus: Cytotoxicity against human DU145 cells assessed as reduction in cell viability after 48 hrs by MTT assay. It counts as functional, cell-based. The conditions noted are these: DU-145, 48 h. In short, it runs like this: as §1
Assay [9] is described as follows: Cytotoxicity against human BT549 cells assessed as reduction in cell viability after 48 hrs by MTT assay. It counts as functional, cell-based. The conditions noted are these: BT-549, 48 h. Summed up:
as §1

Assay [10] can be described thus: Cytotoxicity against HGC cells assessed as reduction in cell viability after 48 hrs by MTT assay. Conditions: Homo sapiens. It counts as functional, cell-based. Summed up: as §1
Assay [11] is described as follows: Cytotoxicity against human PC3 cells assessed as growth inhibition at 50 uM after 48 hrs by MTT assay relative to control. Type of assay: functional. The conditions noted are these: PC-3, 48 h, read-out: GI. In short, it runs like this:
as §1

Assay [12] in a line: Cytotoxicity against HGC cells assessed as growth inhibition at 50 uM after 48 hrs by MTT assay relative to control. It counts as functional. The conditions noted are these: Homo sapiens, read-out: GI. In short, it runs like this:
as §1

A short description of assay [13]: Cytotoxicity against […] cells assessed as reduction in cell viability after 48 hrs by MTT assay. Type of assay: functional, cell-based. The conditions noted are these: 4T1, 48 h. Summed up:
as §1

Assay [14] is described as follows: Cytotoxicity against […] cells assessed as growth inhibition at 50 uM after 48 hrs by MTT assay relative to control. It counts as functional. The conditions noted are these: Mus musculus, 4T1, 48 h; read-out: GI. In short, it runs like this: as §1
Assay [15] is described as follows: Cytotoxicity against human MDA-MB-231 cells assessed as reduction in cell viability after 48 hrs by MTT assay. Type of assay: functional, cell-based. The conditions noted are these: MDA-MB-231, 48 h. In short, it runs like this: as §1
The nature of assay [16]: Cytotoxicity against human MDA-MB-231 cells assessed as growth inhibition at 50 uM after 48 hrs by MTT assay relative to control. Type of assay: functional. The conditions noted are these: MDA-MB-231, 48 h, read-out: GI. Summed up:
as §1

The structures appear in SMILES notation.

With `CCn1c(/C=C2/C(=O)Nc3ccc([N+](=O)[O-])cc32)nc2ccccc21`, the half-maximal inhibitory concentration (IC50) in assay [1] is above 50 µM; in [5], above 50 µM; in assay [6] it was 40.1 µM; in assay [8], above 50 µM; in assay [9], above 50 µM; in [10] it was above 50 µM. Moreover, in assay [13], the IC50 was above 50 µM. Further, the inhibition of growth at 50 µM in [2] is below 50%; in assay [3], below 50%; in [4], below 50%; in assay [7] it was below 50%; in assay [11], above 50%; in [12], below 50%. In addition, the inhibition of growth at 50 µM in [14] is below 50%.
With `CCn1c(/C=C2/C(=O)Nc3ccc(C)cc32)nc2ccccc21`, the IC50 in [1] was above 50 µM; in [15], 40.6 µM; in assay [5] it was above 50 µM; in [6], 38.6 µM; in assay [8] it was 39.3 µM; in assay [9], above 50 µM. For the same molecule, the values for the IC50 in [10] and in assay [13] were above 50 µM and 39.4 µM, respectively. Besides, the inhibition of growth at 50 µM in assay [2] was below 50%; in assay [3], below 50%; in [4] it was below 50%; in assay [7] it was above 50%; in [16], above 50%; in [11] it was above 50%. The inhibition of growth at 50 µM in [12] was below 50%; in assay [14], above 50%.
`Cn1c(/C=C2/C(=O)Nc3ccc([N+](=O)[O-])cc32)nc2ccccc21`: the inhibition of growth at 50 µM in assay [3], in assay [7], in assay [11] and in assay [14] was below 50% in each case. In addition, the half-inhibitory concentration (IC50) in [5], in [6], in assay [8] and in assay [13] was above 50 µM in each case.
Consider `CCn1c(/C=C2/C(=O)Nc3ccccc32)nc2ccccc21`, for which the inhibition of growth at 50 µM in assay [3] is below 50%; in assay [4] it was below 50%; in assay [7] it was below 50%; in assay [16], below 50%; in [11], above 50%; in assay [12], below 50%. For the same molecule, the inhibition of growth at 50 µM in assay [14] is below 50%. Also, the 50% inhibitory concentration (IC50) was above 50 µM in [15]; above 50 µM in assay [5]; 38 µM in assay [6]; above 50 µM in [8]; above 50 µM in assay [9]; above 50 µM in [10]. Moreover, the half-maximal inhibitory concentration (IC50) in [13] is above 50 µM.
`CCn1c(/C=C2/C(=O)Nc3ccc(Br)cc32)nc2ccccc21`: the inhibition of growth at 50 µM in assay [3] is below 50%; in [7], above 50%; in [11], above 50%; in assay [12], below 50%; in assay [14], above 50%. Further, the half-inhibitory concentration (IC50) in assay [5] is above 50 µM; in [6], 42.6 µM; in assay [8] it was 45.8 µM; in assay [10], above 50 µM; in [13], 40.7 µM.
In the case of `Cc1ccc2c(c1)/C(=C\c1nc3ccccc3n1C)C(=O)N2`, the inhibition of growth at 50 µM in [3], in [4], in assay [7], in assay [11], in [12] and in assay [14] was below 50% each time. The half-maximal inhibitory concentration (IC50) in assay [5], in assay [6], in assay [8], in [9], in assay [10] and in assay [13] was above 50 µM each time.
